Results on eight substances are retold here after paper PMC2289653 (The Journal of Cell Biology, 1992).

Test [1] deals with plasma membrane-enriched fractions (P100) from vole cells; membrane-bound src receptor. Briefly: In vitro membrane binding of in vitro translated src proteins. To be noted: for decrease in membrane-binding capacity versus wild type: P100 membranes from normal vole cells, average of three experiments, Fig. 5.
A further test deals with myristyl transferase. Briefly: Efficiency of myristylation on translation in reticulocyte lysate. The format is biochemical. The following applies: rabbit reticulocyte lysate; densitometry; normalized to pp60v-src = 1; Table II. The method in brief: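 Constructs translated in rabbit reticulocyte lysate for 90 min at 30°C, with either 0.4 µCi/µl [35S]methionine or 0.7 µCi/µl [3H]myristic acid. Products resolved by SDS gel; myristate-to-methionine incorporation ratio expressed relative to wild-type.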

The subject of test [2] is pp60v-src binding to plasma membranes (src receptor). Briefly: Competition of pp60v-src membrane binding by peptides or polypeptides. Further details: species or system vole. The method in brief:
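1T cell P100 membranes incubated with [35S]methionine-labelled, reticulocyte-lysate-translated protein plus increasing myristylated N-terminal peptides, including Lys→Asn or Arg variants. Nonmyristylated peptide served as control. Incubation 30 min at 20°C, then ultracentrifugation at 100,000 g. Gel slices counted by scintillation. Pellet without membranes subtracted; binding to untreated membranes normalised to 100%.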

The target in test [3] is kin-src binding to plasma membranes (src receptor). Briefly: Competition of kin-src membrane binding by peptides or polypeptides. Further details: species or system vole. The method in brief:
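[35S]methionine-labelled chimera translated in rabbit reticulocyte lysate (90 min, 30°C; Triton X-100 0.075% final), then incubated 30 min at 20°C with 1T cell P100 membranes with increasing myristylated peptide. Also tested: 8-mer at 92 µM, 15-mer at 58 µM, or in vitro translated competitor polypeptide. Pellets at 100,000 g; gel slices counted. Pellet without membranes subtracted; untreated membranes set to 100%.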

In test [4] the test system is del 15-263 binding to vole cell membranes (P100). Briefly: Competition of del 15-263 membrane binding by MGYsrc peptide. The procedure, abridged:
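In vitro translated [35S]methionine-labelled deletion mutant (rabbit reticulocyte lysate) incubated with vole P100 membranes with increasing myristylated src peptide. Binding quantitated by gel slice scintillation counting, pellet without membranes subtracted, untreated membranes set to 100%. In parallel, membranes were incubated 15 min at 20°C with 4 × 10^5 c.p.m. 125I-peptide, then 15 min with BS3 crosslinker, in the presence of increasing unlabelled peptide. After 100,000 g reisolation, SDS gel, and gamma counting of the excised band.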

Test [5] concerns pp60v-src binding to plasma membranes (src receptor). To be noted: previous experiments; ref Resh, 1989; cited from earlier work.
In test [6] the test system is NIH3T3 cells. Briefly: Subcellular fractionation and immunofluorescence of G418-resistant NIH3T3 clones. The class given is cell-based. The following applies: for Percent association with cell fraction P1 / Percent association with cell fraction P100: percentage of total src kinase activity; for Percent association with cell fraction P1: 1,000-g pellet; for Percent association with cell fraction P100: 100,000-g pellet. The method in brief:
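G418-resistant NIH3T3 clones (retroviral transfer) labelled 1 h with 50 µCi/ml [35S]methionine. Cells lysed by hypotonic Dounce homogenisation and spun into a 1,000 g pellet (P1), a 100,000 g pellet (P100) and S100. Fractions adjusted to kinase buffer, immunoprecipitated with anti-p60 serum, and subjected to in vitro kinase assay. Analysed by SDS-PAGE and scintillation counting; each fraction given as percent of total kinase activity.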

Test [7] has as its system NIH3T3 cells. Briefly: Transformation: morphology and growth in soft agar. The format is cell-based. The method in brief: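 NIH3T3 cells transduced with PLJ retroviral vector carrying src or chimera, or with vector alone. G418-resistant clones expanded, then morphology examined by phase-contrast microscopy. Growth in soft agar scored +/− per clone.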
The mark [8] stands for this setting: peptide at 340 μM, 1T cell P100 membranes, Fig. 2.

In the case of “v-src N5: mutant of v-src in which lysine 5 has been converted to asparagine”, the “decrease in membrane-binding capacity versus wild type” value (“decrease” for short) in test [1] was found to be 30%. The “Relative incorporation [3H]myristate/[35S]methionine” value (“Relative incorporation” for short) with myristyl transferase is recorded as 0.99.
For GSSKSKPKDPSY [MGYsrc], the “maximum inhibition of pp60v-src binding” value in test [2] (competition never complete, on average, Figs. 2 and 4) was 50-60%. In addition, the “kin-src polypeptide released from the membrane by MGYsrc” value in test [3] (from the shape of the binding curve in Fig. 2) is listed as around 75%. Moreover, in test [4] (increasing MGYsrc, vole cell P100 membranes, Fig. 6), the “inhibition of binding of the del 15-263 polypeptide” value is reported as 80-90%. In addition, the Ki in test [4] (read-out: Ki for membrane binding of del 15-263, vole P100 membranes, Fig. 7) worked out at 35 µM.
Consider “v-src N9: mutant of v-src in which lysine 9 has been converted to asparagine”, for which, in test [1], the “decrease” value turned out to be 45%. In the test on myristyl transferase, the “Relative incorporation” value came out at 0.98.
Consider GNAAAAKKY [8 mer], for which the “inhibition of membrane binding of kin-src” value in test [3] (peptide at 92 μM) was 35%. Besides, the “inhibition of pp60v-src binding” value in test [5] is “failed to detect inhibition”.
Consider “pp60v-src: protein product of the v-src gene of Rous sarcoma virus; NH2 terminus M G S S K S K P K D P S Q R”, for which, in test [1] (1T membranes (P100), 30 min at 20°C, average of four experiments, Fig. 1), the “ratio of src protein in the pellet fraction +Mbs/-Mbs” value amounted to 3.2. Further, the “competition of radiolabeled kin-src binding by polypeptide” value in test [3] (equimolar or submolar concentrations of in vitro translated polypeptide, data not shown) is on record as “readily com- peted”. Further, the “Percent association with cell fraction P1” value was found to be 43% in the test with NIH3T3 cells [6] (clone 1), 32% with NIH3T3 cells [6] (clone 2), 17% with NIH3T3 cells [6] (clone 3) and 34% with NIH3T3 cells [6] (clone 4). For the same substance, the “Percent association with cell fraction P100” value was 47% in the test with NIH3T3 cells [6] (clone 1), 61% in the test on NIH3T3 cells [6] (clone 2), 67% with NIH3T3 cells [6] (clone 3) and 57% in the test on NIH3T3 cells [6] (clone 4). The “polypeptide membrane associated in vivo” value in the test on NIH3T3 cells [6] (hypotonic lysis and differential centrifugation, Table III) is given as 80-90%. For the same substance, the “subcellular localization in vivo” value with NIH3T3 cells [6] (indirect immunofluorescence and cellular fractionation) is “punctate membrane staining”. Moreover, in the test on NIH3T3 cells [7] (G418-resistant clonal populations, phase contrast, Fig. 3), the “morphology of expressing cells” value was “fully transformed”. The “growth in soft agar” value in the test with NIH3T3 cells [7] (G418-resistant clones, Table III prints + for all four clones of each) was “capable of growth in soft agar”.
As for GSSKSKPKDPSY [GYsrc], the “inhibition of pp60v-src membrane binding” value in test [2] (setting [8]) is on record as 10-20%. Besides, the “inhibition of kin-src membrane binding” value in test [3] (setting [8]) is given as 10-20%.
Regarding “v-src N5+9: mutant of v-src in which both lysines 5 and 9 were converted to asparagine”, the “decrease” value in test [1] is recorded as ~ 60%. In addition, the “Relative incorporation” value in the test on myristyl transferase is 0.93.
As for “GQ1WTTPLY [myristylated gag peptide, reference compound]”, the “effect on the binding of kin-src” value in test [3] (data not shown) is on record as “did not have a significant effect”.
